Reference: ChEMBL document CHEMBL4038284, “Synthesis of novel quinoline-based 4,5-dihydro-1H-pyrazoles as potential anticancer, antifungal, antibacterial and antiprotozoal agents” (Eur J Med Chem, 2017)
In brackets after ≈: the same amount, converted by molar mass. Activity calls are given as the source filed them. The rule behind the calls is not given here.

Legend:
Candida albicans [1] = assay: Growth inhibition of Candida albicans ATCC 10231 at 7.8 ug/ml incubated for 48 hrs under dark condition by broth microdilution method relative to control; format: functional; settings: ATCC 10231, 48 h, read-out: GI
How it was run: (§1)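 CLSI M27-A3 broth microdilution in RPMI-1640, DMSO ≤1%. Inoculum 1-5 × 10^3 CFU/mL. Incubated 48 h at 30 °C, dark. % inhibition = 100 − (OD405 test − sterility control)/(OD405 growth control − sterility control), with growth and sterility control wells. Triplicate.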

SK-MEL-28 = assay: Growth inhibition of human SK-MEL-28 cells at 10 uM incubated for 48 hrs by sulforhodamine B assay; format: functional, cell-based
How it was run: (§2)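 NCI-60 single-dose screen at 10 µM for 48 h. Cells were grown in RPMI-1640 with 5% FBS and 2 mM L-glutamine and preincubated 24 h before compound. Time-zero plates were TCA-fixed at compound addition. After exposure, cells were TCA-fixed, stained with SRB and read at 515 nm. Percentage growth was calculated against time-zero and untreated-control absorbances.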

Escherichia coli = assay: Antibacterial activity against Escherichia coli ATCC 25922 after 24 hrs by resazurin dye based microdilution assay; format: functional; settings: ATCC 25922, 24 h
How it was run: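 MIC taken as the lowest concentration giving visible inhibition and/or by resazurin (1 mg/mL). Gentamicin was the control. Run in duplicate, repeated at least three times.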

SN12C = assay: Growth inhibition of human SN12C cells at 10 uM incubated for 48 hrs by sulforhodamine B assay; format: functional, cell-based; how it was run: as §2
RPMI-8226 = assay: Growth inhibition of human RPMI8226 cells at 10 uM incubated for 48 hrs by sulforhodamine B assay; format: functional, cell-based
How it was run: (§3)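 NCI 60-line panel, single 10 μM dose. Cells were grown in RPMI-1640 with 5% FBS and 2 mM L-glutamine and pre-incubated 24 h before compound addition (DMSO stock). Exposure was 48 h at 37 °C, 5% CO2. Cells were fixed with cold TCA (10% final), stained with 0.4% SRB, bound dye dissolved in 10 mM Tris base, A515 read. Growth was taken relative to time-zero and untreated control plates.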

Candida albicans [2] = assay: Antifungal activity against Candida albicans ATCC 10231 incubated for 48 hrs under dark condition by broth microdilution method; format: functional; settings: ATCC 10231, 48 h
How it was run: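 CLSI M27-A3 broth microdilution in RPMI-1640, DMSO ≤1%, compounds at 250-0.98 µg/mL final. Inoculum 1-5 × 10^3 CFU/mL. Incubated 48 h at 30 °C in a moist dark chamber, read at OD405. MIC80 and MIC50 taken from % inhibition dose-response curves (mean ± SEM, triplicate). Amphotericin B was the positive control.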

TK-10 = assay: Growth inhibition of human TK10 cells at 10 uM incubated for 48 hrs by sulforhodamine B assay; format: functional, cell-based; how it was run: as §2
U-937 = assay: Cytotoxicity against human U937 cells after 72 hrs by MTT assay; format: cell-based; settings: u-937, 72 h
How it was run: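 Exponentially growing U-937 at 1 × 10^5 cells/mL in RPMI-1640 with 10% FBS were exposed to 200, 50, 12.5 and 3.125 µg/mL for 72 h at 37 °C, 5% CO2. MTT for 3 h, stopped with isopropanol/SDS, formazan read at 570 nm, blank-corrected. LC50 by Probit from % viability against untreated cells. Triplicate, at least two independent experiments.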

RXF 393 = assay: Growth inhibition of human RXF393 cells at 10 uM incubated for 48 hrs by sulforhodamine B assay; format: functional, cell-based; how it was run: as §3
SNB-19 = assay: Growth inhibition of human SNB19 cells at 10 uM incubated for 48 hrs by sulforhodamine B assay; format: functional, cell-based; how it was run: as §2
HCT-116 = assay: Growth inhibition of human HCT116 cells at 10 uM incubated for 48 hrs by sulforhodamine B assay; format: functional, cell-based
How it was run: (§4)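 NCI 60-cell-line screen at a single 10 µM dose. Cells in RPMI-1640 with 5% FBS and 2 mM L-glutamine, pre-incubated 24 h, then treated for 48 h at 37 °C. TCA fixation, sulforhodamine B staining, absorbance at 515 nm. Percentage growth calculated against time-zero and untreated controls.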

IGROV-1 = assay: Growth inhibition of human IGROV1 cells at 10 uM incubated for 48 hrs by sulforhodamine B assay; format: functional, cell-based; how it was run: as §3
NCI-H460 = assay: Growth inhibition of human NCI-H460 cells at 10 uM incubated for 48 hrs by sulforhodamine B assay; format: functional, cell-based; how it was run: as §3
Cryptococcus neoformans [3] = assay: Growth inhibition of Cryptococcus neoformans ATCC 32264 at 62.5 ug/ml incubated for 48 hrs under dark condition by broth microdilution method relative to control; format: functional; settings: ATCC 32264, 48 h, read-out: GI; how it was run: as §1
KM12 = assay: Growth inhibition of human KM12 cells at 10 uM incubated for 48 hrs by sulforhodamine B assay; format: functional, cell-based; how it was run: as §3
Cryptococcus neoformans [4] = assay: Growth inhibition of Cryptococcus neoformans ATCC 32264 at 125 ug/ml incubated for 48 hrs under dark condition by broth microdilution method relative to control; format: functional; settings: ATCC 32264, 48 h, read-out: GI; how it was run: as §1
HT-29 = assay: Growth inhibition of human HT-29 cells at 10 uM incubated for 48 hrs by sulforhodamine B assay; format: functional, cell-based; how it was run: as §3
Plasmodium falciparum = assay: Antiplasmodial activity against chloroquine-sensitive Plasmodium falciparum 3D7 assessed as reduction in parasitic LDH activity after 48 hrs by Malstat reagent based […] method; format: functional; settings: 3D7, 48 h
How it was run: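 Unsynchronized P. falciparum 3D7 at 0.5% parasitemia and 1% hematocrit in RPMI with 3% Albumax II. Exposed to 100, 25, 6.25 and 1.56 µg/mL for 48 h at 37 °C under 90% N2/5% CO2/5% O2. After three freeze-thaw cycles, LDH measured with Malstat and NBT/PES, 1 h in the dark, read at 650 nm. IC50 by Probit; triplicate, ≥2 experiments.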

Trypanosoma cruzi = assay: Antitrypanosomal activity against Trypanosoma cruzi Tulahuen intracellular amastigote harboring LacZ infected in human U937 cells after 72 hrs by CPRG/Nonidet reagent based spectrophotometric method; format: functional, cell-based; settings: U-937, 72 h
How it was run: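 U-937 cells at 2.5 × 10^5 cells/mL in RPMI-1640 with 10% serum and 0.1 µg/mL PMA were infected with β-galactosidase-transfected Tulahuen epimastigotes at 5 parasites per cell. Infected cells were exposed to 50, 12.5, 3.125 and 0.78 µg/mL for 72 h. CPRG (100 uM) and 0.1% Nonidet P-40 were added for 3 h, read at 570 nm. EC50 by Probit. Triplicate, at least two experiments; benznidazole as reference.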

Candida albicans [5] = assay: Growth inhibition of Candida albicans ATCC 10231 at 15.62 ug/ml incubated for 48 hrs under dark condition by broth microdilution method relative to control; format: functional; settings: ATCC 10231, 48 h, read-out: GI; how it was run: as §1
ACHN = assay: Growth inhibition of human ACHN cells at 10 uM incubated for 48 hrs by sulforhodamine B assay; format: functional, cell-based; how it was run: as §4
Candida albicans [6] = assay: Growth inhibition of Candida albicans ATCC 10231 at 250 ug/ml incubated for 48 hrs under dark condition by broth microdilution method relative to control; format: functional; settings: ATCC 10231, 48 h, read-out: GI; how it was run: as §1
Cryptococcus neoformans [7] = assay: Growth inhibition of Cryptococcus neoformans ATCC 32264 at 7.8 ug/ml incubated for 48 hrs under dark condition by broth microdilution method relative to control; format: functional; settings: ATCC 32264, 48 h, read-out: GI; how it was run: as §1

Clc1ccc(C2=NN(c3ccc(Cl)cc3)C(c3cccc(Nc4ccnc5cc(Cl)ccc45)c3)C2)cc1 (stereo unspecified)
inhibition of growth at 7.8 µg/mL (Candida albicans [1]): 2.96%
growth inhibition (GI) (SK-MEL-28): inactive
MIC (Escherichia coli): > 1000 µg/mL
growth inhibition (GI) (SN12C): inactive
growth inhibition (GI) (RPMI-8226): inactive
MIC50 (Candida albicans [2]): ≥ 250 µg/mL
MIC80 (Candida albicans [2]): ≥ 250 µg/mL
growth inhibition (GI) (TK-10): inactive
LC50 (U-937): > 200 µg/mL
growth inhibition (GI) (RXF 393): inactive
growth inhibition (GI) (SNB-19): inactive
growth inhibition (GI) (HCT-116): inactive
growth inhibition (GI) (IGROV-1): inactive
growth inhibition (GI) (NCI-H460): inactive
inhibition of growth at 62.5 µg/mL (Cryptococcus neoformans [3]): 25.8%
growth inhibition (GI) (KM12): inactive
inhibition of growth at 125 µg/mL (Cryptococcus neoformans [4]): 46%
growth inhibition (GI) (HT-29): inactive
EC50 (Plasmodium falciparum): 10.3 µg/mL (≈ 18.9 µM)
EC50 (Trypanosoma cruzi): 55.8 µg/mL (≈ 103 µM)
inhibition of growth at 15.62 µg/mL (Candida albicans [5]): 6.09%
growth inhibition (GI) (ACHN): inactive
inhibition of growth at 250 µg/mL (Candida albicans [6]): 40.4%
inhibition of growth at 7.8 µg/mL (Cryptococcus neoformans [7]): 18.4%

COc1ccc(C2=NN(c3ccc(Cl)cc3)C(c3cccc(Nc4ccnc5cc(Cl)ccc45)c3)C2)cc1 (stereo unspecified)
inhibition of growth at 7.8 µg/mL (Candida albicans [1]): 0%
growth inhibition (GI) (SK-MEL-28): inactive
MIC (Escherichia coli): > 1000 µg/mL
growth inhibition (GI) (SN12C): inactive
growth inhibition (GI) (RPMI-8226): inactive
MIC50 (Candida albicans [2]): ≥ 250 µg/mL
MIC80 (Candida albicans [2]): ≥ 250 µg/mL
growth inhibition (GI) (TK-10): inactive
LC50 (U-937): > 200 µg/mL
growth inhibition (GI) (RXF 393): inactive
growth inhibition (GI) (SNB-19): inactive
growth inhibition (GI) (HCT-116): inactive
growth inhibition (GI) (IGROV-1): inactive
growth inhibition (GI) (NCI-H460): inactive
inhibition of growth at 62.5 µg/mL (Cryptococcus neoformans [3]): 14.1%
growth inhibition (GI) (KM12): inactive
inhibition of growth at 125 µg/mL (Cryptococcus neoformans [4]): 26.7%
growth inhibition (GI) (HT-29): inactive
EC50 (Plasmodium falciparum): 44.6 µg/mL (≈ 82.6 µM)
EC50 (Trypanosoma cruzi): 44.6 µg/mL (≈ 82.6 µM)
inhibition of growth at 15.62 µg/mL (Candida albicans [5]): 0%
growth inhibition (GI) (ACHN): inactive
inhibition of growth at 250 µg/mL (Candida albicans [6]): 3.08%
inhibition of growth at 7.8 µg/mL (Cryptococcus neoformans [7]): 10.1%

Clc1ccc(C2=NN(c3cc(Cl)cc(Cl)c3)C(c3cccc(Nc4ccnc5cc(Cl)ccc45)c3)C2)cc1 (stereo unspecified)
inhibition of growth at 7.8 µg/mL (Candida albicans [1]): 6.01%
growth inhibition (GI) (SK-MEL-28): inactive
MIC (Escherichia coli): > 1000 µg/mL
growth inhibition (GI) (SN12C): inactive
growth inhibition (GI) (RPMI-8226): inactive
MIC50 (Candida albicans [2]): ≥ 250 µg/mL
MIC80 (Candida albicans [2]): ≥ 250 µg/mL
growth inhibition (GI) (TK-10): inactive
LC50 (U-937): > 200 µg/mL
growth inhibition (GI) (RXF 393): inactive
growth inhibition (GI) (SNB-19): inactive
growth inhibition (GI) (HCT-116): inactive
growth inhibition (GI) (IGROV-1): inactive
growth inhibition (GI) (NCI-H460): inactive
inhibition of growth at 62.5 µg/mL (Cryptococcus neoformans [3]): 1.2%
growth inhibition (GI) (KM12): inactive
inhibition of growth at 125 µg/mL (Cryptococcus neoformans [4]): 4.65%
growth inhibition (GI) (HT-29): inactive
EC50 (Plasmodium falciparum): 11.3 µg/mL (≈ 19.6 µM)
EC50 (Trypanosoma cruzi): 19.1 µg/mL (≈ 33 µM)
inhibition of growth at 15.62 µg/mL (Candida albicans [5]): 10.8%
growth inhibition (GI) (ACHN): inactive
inhibition of growth at 250 µg/mL (Candida albicans [6]): 35%
inhibition of growth at 7.8 µg/mL (Cryptococcus neoformans [7]): 0%

COc1ccc(C(=O)/C=C/c2cccc(Nc3ccnc4cc(Cl)ccc34)c2)cc1
inhibition of growth at 7.8 µg/mL (Candida albicans [1]): 12.5%
growth inhibition (GI) (SK-MEL-28): Active
MIC (Escherichia coli): > 1000 µg/mL
growth inhibition (GI) (SN12C): Active
growth inhibition (GI) (RPMI-8226): Active
MIC50 (Candida albicans [2]): 250 µg/mL (≈ 603 µM)
MIC80 (Candida albicans [2]): ≥ 250 µg/mL
growth inhibition (GI) (TK-10): Active
LC50 (U-937): 8.1 µg/mL (≈ 19.5 µM)
growth inhibition (GI) (RXF 393): Active
growth inhibition (GI) (SNB-19): Active
growth inhibition (GI) (HCT-116): Active
growth inhibition (GI) (IGROV-1): Active
growth inhibition (GI) (NCI-H460): Active
inhibition of growth at 62.5 µg/mL (Cryptococcus neoformans [3]): 13.9%
growth inhibition (GI) (KM12): Active
inhibition of growth at 125 µg/mL (Cryptococcus neoformans [4]): 34.4%
growth inhibition (GI) (HT-29): Active
EC50 (Plasmodium falciparum): 10.5 µg/mL (≈ 25.4 µM)
EC50 (Trypanosoma cruzi): 3.29 µg/mL (≈ 7.93 µM)
inhibition of growth at 15.62 µg/mL (Candida albicans [5]): 26.8%
growth inhibition (GI) (ACHN): Active
inhibition of growth at 250 µg/mL (Candida albicans [6]): 59.6%
inhibition of growth at 7.8 µg/mL (Cryptococcus neoformans [7]): 2.47%
